# The list is not random: actives were taken first. Their share in the collection is about 1.9%.
# core dimer inh: HCV core protein dimerization inhibition; TR-FRET GST/Flag-core106 dimerization, 1536-well; AID 1899; actives 0.33% (n = 300,000); inhibition, % at 5 µM;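 active means inhibition above the mean of all tested compounds plus 3 SD, set per screening campaign, cut at about 45% in these data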
#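 Test system: GST/Flag-tagged HCV core106 proteins; Medium: KF-containing HEPES buffer, pH 7.45, DTT, CHAPS, BSA; Times: compound-protein-antibody incubation 4 h at 22.5 °C; Detection: TR-FRET 671 and 617 nm emission; Benchmarks: wells lacking GST-core106 and wells with excess unlabelled core106.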
# TbMetRS inhib: blocks T. brucei methionyl-tRNA synthetase activity. purified T. brucei MetRS, ATP depletion, Kinase-Glo luminescence. inhibition, % at 11.9 µM. actives 0.4% (n = 360,000);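 active means inhibition above a per-plate cutoff of the control wells' mean inhibition plus 3 SD, cut at about 5.5% in these data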;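 further: 0% = DMSO wells median and 100% = median of wells with control inhibitor compound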
#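 Measured by: Kinase-Glo luciferase luminescence reporting remaining unconsumed ATP. Material: purified T. brucei MetRS enzyme. Doses: 11.9 µM compound single dose, 0.9% DMSO. Medium: HEPES buffer containing pyrophosphatase, BSA, spermine, DTT. Times: 15 min preincubation, 2 h reaction, all 25 °C. Reagent: methionine, ATP and bulk E. coli tRNA.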
# Rce1 inh: blocks yeast Ras-converting enzyme | yeast membranes, quenched prenylated peptide cleavage fluorescence | calls only | actives 0.27% (n = 290,000);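 active means fall in fluorescence gain of 50% or more versus controls, with final raw signal at or below 3038400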;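 further: plate controls were neutral control wells for no effect and wells lacking membranes for full effect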
# Target sequence (Q03530 whole entry, looked up): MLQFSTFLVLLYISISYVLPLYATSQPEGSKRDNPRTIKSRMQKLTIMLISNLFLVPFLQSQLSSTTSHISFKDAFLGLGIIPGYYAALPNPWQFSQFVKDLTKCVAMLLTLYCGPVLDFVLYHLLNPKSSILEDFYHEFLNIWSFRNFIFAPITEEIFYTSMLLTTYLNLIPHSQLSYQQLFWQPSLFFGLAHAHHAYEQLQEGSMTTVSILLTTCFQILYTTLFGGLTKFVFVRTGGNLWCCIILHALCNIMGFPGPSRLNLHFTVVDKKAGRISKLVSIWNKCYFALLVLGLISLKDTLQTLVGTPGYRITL
# NadD inh: NadD (S. aureus) enzyme inhibition | purified NadD enzyme, colorimetric absorbance read-out | inhibition, % at 20 µM | actives 0.78% (n = 360,000) | AID 602399; in the data active means inhibition above about 26%
# Pemphigus Ab inh: inhibitors of pemphigus antibody binding to human desmoglein-3; actives 0.48% (n = 310,000); binding (percent of control), % at 10 µM; AID 588358; DSG3-coupled beads, scFv-anti-DSG3-GFP binding, flow cytometry; stronger effect = lower value; P32926;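 active means binding more than 3 SD below its plate's average and above zero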;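 further: hits lower antibody fragment binding to DSG3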
# * hit, by the source's call; i = inactive; nt = no result given; + = active, no number.
SMILES,core dimer inh,TbMetRS inhib,Rce1 inh,NadD inh,Pemphigus Ab inh
O=C(Nc1nc(-c2ccccn2)cs1)c1ccc([N+](=O)[O-])o1,0.8,-0.8,+,0.8,93.6
C=CCn1c(COc2ccc(CC)cc2)nnc1SC/C(O)=C(\C#N)c1nc2ccccc2[nH]1,70.5*,0.9,i,22.4,101.0
Oc1c(N=NC(=S)Nc2ccccc2F)c2ccccc2n1Cc1ccccc1Cl,8.1,-0.7,+,19.2,101.3
O=S(=O)(NCc1ccccc1)c1ccc(S(=O)(=O)N(Cc2ccccn2)Cc2ccco2)cc1,4.7,-1.7,i,2.9,75.7*
O=C(O)c1ccc(CN(c2ccccn2)S(=O)(=O)c2ccccc2)cc1,-2.2,-0.4,+,-2.5,99.4
CCn1c(CSc2nnc3ccccn23)nc2cc(C(=O)O)ccc21,-7.5,-1.5,i,2.0,36.3*
CCS(=O)(=O)c1ccc(O)c(NC(=O)/C=C/c2ccccc2)c1,0.3,0.2,i,-2.6,101.4
Cc1sc2ncnc(SCc3ccc(C(=O)O)cc3)c2c1C,6.0,-0.3,i,4.7,100.5
Cc1noc(C)c1CSCC(=O)Nc1ccc(OC(F)F)c(Cl)c1,-2.9,-0.1,i,-6.1,98.5
C=C1CN(CC(=O)OC)S(=O)(=O)c2ccccc21,-4.3,0.0,i,-1.3,99.4
Nc1nonc1-n1nnc(C(=O)N/N=C/c2cccc(Cl)c2)c1CSc1ccc(Cl)cc1,17.2,-0.5,+,11.5,114.0
Cc1ccc(S(=O)(=O)CC(=O)N2CCN(c3ccccc3F)CC2)cc1,-18.4,-0.5,+,-4.5,nt
O=C(Nc1ccc(Nc2ccncc2)cc1)c1ccc(Nc2ccnc3ccc([N+](=O)[O-])cc23)cc1[N+](=O)[O-],62.3*,-0.3,i,12.9,83.3
COc1ccc(-c2ccc(N3C(c4ccsc4)=Cc4ccc(F)cc4C3c3c[nH]c4ccccc34)cc2)cc1 (configuration not stated),nt,1.8,nt,25.8,nt
O=C(CN(c1cccc(Br)c1)S(=O)(=O)c1ccccc1)N/N=C/c1cc([N+](=O)[O-])ccc1O,8.5,0.1,i,46.8*,97.0
Cc1ccc(C2(O)CN(c3ccccc3C)C3=[N+]2CCS3)cc1 (configuration not stated),-6.1,-0.8,i,-6.2,125.1
O=C(CC1C(=O)NCCN1Cc1ccc(F)cc1Cl)NCc1ccon1 (configuration not stated),8.2,-0.2,i,1.1,93.9
Cc1ccc(Nc2nc(=O)c3cc([N+](=O)[O-])ccc3s2)cc1,48.0*,-0.4,i,20.7,100.3
c1ccc2sc(SN3CCOCC3)nc2c1,-5.0,-0.5,i,8.7,79.9*
COc1ccc(CCNC(=O)CSc2nnc(Cc3csc(N)n3)n2C)cc1OC,-1.9,-1.1,i,-7.4,nt
NNc1ccc([N+](=O)[O-])c2[nH][nH]c(=O)c12,nt,-0.1,nt,19.3,83.4*
CC(C)C/C=C1\CCc2c([nH]c3ccccc23)C1=O,-0.7,3.6,i,5.0,100.5
CCOc1ccc(Cn2nnc(C(=O)Nc3cc(OC)cc(OC)c3)c2N)cc1,-5.2,-1.6,i,-8.3,107.1
CN(c1ccc(OCC(=O)OCC(=O)c2c(N)n(C)c(=O)n(C)c2=O)cc1)S(=O)(=O)c1ccc2ccccc2c1,23.8,-1.1,i,10.5,97.5*
Cc1cc(C)cc(N(CC(=O)Nc2cc(C)ccc2C)S(=O)(=O)c2c(C)[nH]c(=O)[nH]c2=O)c1,14.6,0.5,i,4.1,101.2
SMILES,core dimer inh,TbMetRS inhib,Rce1 inh,NadD inh,Pemphigus Ab inh
Cn1c(Cl)c(/C=N/OC(=O)C(C)(C)C)c2ccccc21,-0.7,0.7,i,-2.2,100.3
CCc1ccc(S(=O)(=O)/N=C2/C=C(Sc3ncn[nH]3)C(=O)c3ccccc32)cc1,-4.9,1.8,nt,70.6*,nt
Cc1ccc(C)c(N(CC(=O)N/N=C/c2ccc(-c3ccc([N+](=O)[O-])cc3)o2)S(=O)(=O)c2ccccc2)c1,52.3*,-1.0,i,32.3*,85.3*
Cc1ccc(C(CC(=O)NCc2ccco2)c2ccc(OC(C)C)cc2)cc1 (configuration not stated),4.1,-0.8,i,-2.3,98.9
COc1ccc(CSCC(=O)N/N=C/c2ccccc2O)cc1,2.3,2.4,i,6.0,53.2*
COc1ccc(Cl)cc1C(=O)Nc1ccc2c(c1)OCO2,-3.9,0.1,+,-0.8,109.3
CCOC(=O)/C=c1/s/c(=C/c2ccc3cc(OC)ccc3c2)c(=O)n1CC(=O)NCC1CCCO1 (configuration not stated),nt,-0.4,nt,-5.5,92.8
CC(C)(C)NC(=O)C(OC(=O)c1cccs1)c1ccccc1 (configuration not stated),1.1,-0.3,i,-9.2,97.1
NC(=O)C(CC(=O)O)NC(=O)[C@@H]1CCCNc2c(I)cc([N+](=O)[O-])cc2C(=O)N[C@@H](CO)C(=O)N[C@@H](Cc2ccc(O)cc2)C(=O)N1 (some centres not stated),-4.5,41.0*,nt,8.6,95.1
CC(=O)Nc1ccc(N2C(=O)c3ccc(C(=O)Nc4nnc(SCc5ccc(F)cc5)s4)cc3C2=O)cc1,33.5,0.1,i,31.1*,81.2
CC(=O)C1=C(O)C(=O)N(c2ccc(Br)cn2)C1c1cccc([N+](=O)[O-])c1 (configuration not stated),5.3,-1.4,i,1.7,92.6
O=C(N/N=C/c1cc(Br)c(O)c(Br)c1)c1cc2c(ccc3ccccc32)o1,nt,0.1,i,27.4,nt
Cc1cc(Cl)ccc1NC(=S)N1CCN(Cc2ccccc2)CC1,-0.1,-0.3,i,-1.4,95.7
OC1(c2ccccc2)CC(c2ccccc2)c2ccccc2O1 (configuration not stated),nt,-0.5,nt,-1.2,49.1*
Cc1c(C(=O)NCc2ccc3c(c2)OCO3)sc2nc(-c3ccccc3)cn12,11.8,-0.5,i,12.8,57.5*
CN1CCC(Oc2ccccc2Sc2ccc(C(F)(F)F)cc2)CC1,-3.3,0.3,i,-2.9,97.1
CN(C1=NC(=O)C(CC(=O)O)S1)c1ccc(O)cc1 (configuration not stated),-2.3,-0.5,i,-4.1,22.8*
CN(C)c1ccc(NC(=O)CSc2nnc(-c3ccco3)c(-c3ccco3)n2)cc1,38.3,0.5,i,25.8,94.9
O=c1[nH]c(C2CCCN(S(=O)(=O)c3ccccc3)C2)nc2c1nnn2Cc1cccc(Cl)c1 (configuration not stated),23.6,0.0,i,18.0,112.8
CCOC1=C2CN(S(=O)(=O)c3ccc(C)cc3)[C@H](c3cccc4ccccc34)C[C@H]2C(C#N)(C#N)C(C#N)(C#N)C1,nt,0.2,nt,30.0*,nt
Cc1cc(Nc2ccc(Cl)cc2)n2ncnc2n1,nt,-1.1,i,-4.4,107.0
Cc1cccc(NC(=O)COC(=O)Cc2c[nH]c3ccccc23)c1C,-7.5,-0.5,i,-1.2,nt
CCn1cnnc1SCC(=O)NCC1COc2ccccc2O1 (configuration not stated),nt,0.1,nt,-0.2,101.5
CC(C)Sc1n[nH]c(=O)n1-c1ccccc1,-3.9,0.2,i,-1.2,112.9
